ChEMBL document CHEMBL3769403, “Carbonic anhydrase activators: Activation of the β-carbonic anhydrase from Malassezia globosa with amines and amino acids” (Bioorg Med Chem Lett, 2016)

Legend:
Malassezia globosa [1] = assay: Activation of Malassezia globosa beta-carbonic anhydrase incubated for 15 mins prior to testing by stopped flow CO2 hydrase method
How it was run: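 Recombinant M. globosa β-CA (12.1 nM in assay; enzymes 10-14 nM) preincubated with activator 15 min at room temperature. CO2 hydration followed 10 s at 25 °C by stopped-flow, phenol red 0.2 mM at 557 nm, 20 mM Tris pH 8.3, 20 mM NaClO4; CO2 0.17-17 mM. Initial velocities from the first 5-10% of at least six traces, uncatalyzed rate subtracted; KA from the competitive steady-state equation; mean of 3 assays.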

Malassezia globosa [2] = conditions: 10 uM

Row | SMILES | KA (Malassezia globosa [1]) | kcat (Malassezia globosa [2])
1 | NCCc1c[nH]c2ccc(O)cc12 | 14.2 µM | –
2 | N[C@H](Cc1ccccc1)C(=O)O | 10.7 µM | –
3 | N[C@H](Cc1ccc(O)c(O)c1)C(=O)O | 13.7 µM | –
4 | N[C@@H](Cc1ccccc1)C(=O)O | 34.1 µM | –
5 | NCCN1CCNCC1 | 0.81 µM | –
6 | NCCc1ccccn1 | 7.3 µM | –
7 | N[C@H](Cc1c[nH]c2ccccc12)C(=O)O | 12.5 µM | –
8 | NCc1ccccn1 | 6.12 µM | –
9 | N[C@@H](Cc1c[nH]cn1)C(=O)O | 29.3 µM | –
10 | N[C@@H](Cc1c[nH]c2ccccc12)C(=O)O | 10.1 µM | –
11 | N[C@H](Cc1c[nH]cn1)C(=O)O | 18.1 µM | –
12 | NCCc1c[nH]cn1 | 10.9 µM | 18.5 ×10⁵ /s
13 | N[C@@H](Cc1ccc(O)c(O)c1)C(=O)O | 8.31 µM | –
14 | N[C@@H](Cc1ccc(O)cc1)C(=O)O | 15.7 µM | –
15 | N[C@H](Cc1ccc(O)cc1)C(=O)O | 25.1 µM | –
16 | Nc1ccc(C[C@H](N)C(=O)O)cc1 | 13.4 µM | –
17 | CNC[C@H](O)c1ccc(O)c(O)c1 | 0.72 µM | –
18 | NCCc1ccc(O)c(O)c1 | 9.43 µM | –
19 | NCCN1CCOCC1 | 5.82 µM | –
